TAG inh: inhibitors of triacylglycerol accumulation, primary screen, cell-based, uHTS, fluorescence, H9c2 | H9c2 cells, Nile Red lipid (TAG) fluorescence; cells loaded with 200 µM oleic acid | inhibition, % at 12.5 µM | 0.66% of 230,000 active | AID 651582, 2012;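 active means pattern-corrected inhibition of lipid staining of at least 50% with the nuclear-stain viability signal not falling by more than 50%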;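 further: 0% = DMSO wells and 100% = triacsin C control wells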
Calb FLC: C. albicans growth inhibition with fluconazole, primary screen, CaCi-2 strain, Alamar Blue fluorescence. C. albicans CaCi-2 + fluconazole, 48 h. growth inhibition, % (test concentration not listed). 0.57% of 300,000 active. AID 1979, 2009;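 active means growth inhibition above about 58% in most replicates, limit read from the data, passing the limit was not always enough; inconclusive means exactly half the replicates above a set limit; inactive means most replicates below a set limit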;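 further: all wells also contain fluconazole at 8 µg/ml as a sub-toxic cotreatment; 0% = median of DMSO wells and 100% = median of geldanamycin control wells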
T cruzi repl: inhibitors of intracellular T. cruzi growth, primary screen, luminescence, NIH3T3 host cells | T. cruzi beta-gal in NIH3T3, 90 h | inhibition, % (no concentration beside the values) | 1.4% of 300,000 active | AID 1885, 2009;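 active means mean inhibition across valid replicates above about 55%, limit read from the data; inconclusive means mean below that limit but half or more replicates reach it; inactive means mean below it, under half of replicates reach it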;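 further: signal also drops with host cell toxicity which is not excluded here; 0% = plate median of DMSO wells and 100% = zero luminescence signal; higher percent means less beta-gal luminescence so fewer parasites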
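Read-out: Parasite load inhibition, % | Test system: Mouse NIH/3T3 fibroblasts infected with β-gal-expressing T. cruzi Tulahuen C4 | Amount: 5,000 cells/well | Medium: DMEM, 2% fetal bovine serum | Signal: GalScreen β-gal luminescence, detergent lysis, 60 min | Timing: 3 h attach, ≥90 h co-culture | Also added: Tulahuen C4 trypomastigotes, 5000/well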
CSC inhib: cancer stem cell viability inhibitors, primary screen, luminescence; cancer stem cell-like cells viability; inhibition, % at 7.5 µM; 1.1% of 300,000 active; in the data active means inhibition above about 75%; inconclusive means no clear call, values can overlap the other calls; tested in HMLE shEcad cells
A1 inh: caspase 3/7 activation in MEF A1-2A-BIM cells, primary screen, A1 inhibitor project, cell-based, luminescence, HTS | Caspase-Glo 3/7 luminescence, 3 h; percent of clofoctol response, vehicle zero | caspase activation, % (test concentration not listed) | 0.066% of 330,000 active | AID 2462, 2010;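 active means over half of replicate activation scores above 10%, or exactly half above 10 with the replicate mean above 10; inconclusive means replicate mean below 10 yet half the replicates above 10; inactive means over half of replicates below 10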
Beta cell apopt: inhibitors of cytokine-induced beta cell apoptosis, primary screen, luminescence; INS-1E cytokine-induced death, ATP luminescence, 48 h; percent of positive-control rescue, neutral wells zero; protection from apoptosis, % (test concentration not listed); 0.8% of 300,000 active; AID 435005, 2010;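 active means Every replicate reaches about 75%, or at least half do and their mean reaches it too, limit read from the data; inconclusive means At least half of replicates reach the limit but their mean does not; inactive means Under half of replicates reach the limit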;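 further: 0% = cytokine-treated negative control wells and 100% = positive control rescue; higher means more ATP so stronger rescue from cytokine killing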
Active calls of the source: *. Shown are actives, neighbours in structure and some others; about 3.1% of the full set was active somewhere.

O=C1NC(=O)C(CCc2ccncc2)(CCc2ccncc2)C(=O)N1Cc1ccccc1 was read as TAG inh -8, Calb FLC 11, T cruzi repl -22, CSC inhib -9, A1 inh 0 and Beta cell apopt 6.
Clc1cccc(NC2=NCCS2)c1 was read as TAG inh -13.
CCOC(=O)C(NC(=O)C(Cc1ccc(N(CCCl)CCCl)cc1)NC(C)=O)C(C)C (configuration not stated) was read as TAG inh 2, Calb FLC -1, T cruzi repl -8, CSC inhib 44, A1 inh -1 and Beta cell apopt 38.
CC(=NNC(=S)N1CC2CCC(CC2)C1)c1nccs1 was read as TAG inh 11.
`COc1cc2c(cc1OC)-c1c(OC)c(OC)cc3c1C(C2)N(C)CC3` (configuration not stated) gave Calb FLC 4, T cruzi repl 34, CSC inhib 26 and A1 inh -2.
For CC(C)(C)c1nc(N2CCN(C(=O)c3ccco3)CC2)c2nnn(Cc3ccccc3Cl)c2n1 the results were Calb FLC -23, CSC inhib 119*, A1 inh -1 and Beta cell apopt 21.
`O=C(C[N+]12CCC(CC1)C(C(O)(c1ccccc1)c1ccccc1)C2)c1ccc(Br)cc1` (configuration not stated) gave TAG inh 1, Calb FLC 95*, T cruzi repl 5, CSC inhib -12, A1 inh 0 and Beta cell apopt 4.
`Cc1cccc(CSc2nc3c(cc2C#N)CN(C)CC3)c1` gave Calb FLC -29, T cruzi repl 59*, CSC inhib 37, A1 inh 0 and Beta cell apopt -1.
CC(C)c1ccc(N2C(=O)NC(=O)/C(=C\c3cnc(-c4ccccc4)nc3)C2=O)cc1 was read as TAG inh -10, Calb FLC -1, T cruzi repl 6, CSC inhib 0, A1 inh 0 and Beta cell apopt -4.
`Cn1ncc(Cl)c1C(=O)N1CCC2(CC1)OCCO2` gave TAG inh -12, Calb FLC 8, T cruzi repl -6, CSC inhib -6 and A1 inh 0.
`C[C@@H]1CN([C@H](C)CO)C(=O)CCCn2cc(nn2)CO[C@H]1CN(C)C(=O)Oc1ccc2ccccc2c1` gave TAG inh 14.
For C=C1C(=O)O[C@@H]2C[C@@H](C)[C@@H]3C=CC(=O)[C@@]3(C)[C@@H](O)[C@H]12 the results were TAG inh 72*, T cruzi repl 43, CSC inhib 52, A1 inh 1 and Beta cell apopt 112*.
For c1ccc2c(CNC3CCCCC3)c[nH]c2c1 the results were Calb FLC 9, T cruzi repl 16, CSC inhib 2, A1 inh 1 and Beta cell apopt 115*.
For CN1CCc2nc(SCc3ccccc3Br)c(C#N)cc2C1 the results were TAG inh 0, Calb FLC 3, T cruzi repl 52, CSC inhib 27, A1 inh 3 and Beta cell apopt -1.
Screening Cn1c(O)c(/C=N/N2CCOCC2)c(=O)n(C)c1=S returned TAG inh 0, Calb FLC 6, T cruzi repl -10, CSC inhib -7, A1 inh 0 and Beta cell apopt -7.
For COC(=O)C1=C(c2ccc(OCc3ccccc3)cc2)C[C@@H]2CC[C@H]1N2C(=O)NCCN1CCOCC1 the results were TAG inh -25, A1 inh 1 and Beta cell apopt -11.
For O=C1C2CCN(CC2)C1Cc1ccc(OCc2ccccc2)cc1 (configuration not stated) the results were TAG inh 38, Calb FLC 109*, T cruzi repl 8, CSC inhib 27, A1 inh 0 and Beta cell apopt 0.
Screening C[C@@H]1O[C@@H](O[C@@H]2C=C3CCC4C(CC[C@]5(C)[C@@H](c6ccc(=O)oc6)CC[C@]45O)[C@@]3(C)CC2)[C@H](O)[C@H](O)[C@H]1O (some centres not stated) returned TAG inh -7, CSC inhib 101*, A1 inh 0 and Beta cell apopt 12.
Screening COC1CC(OC2CCC3(C)C(CCC4C3CCC3(C)C(C5=CC(=O)OC5)C(OC(C)=O)CC43O)C2)OC(C)C1OC1OC(COC2OC(CO)C(O)C(O)C2O)C(O)C(O)C1O (configuration not stated) returned Calb FLC -2, T cruzi repl -10, CSC inhib 79* and A1 inh 0.
For Cc1ccc(N)c(C(=O)c2ccccc2)c1 the results were Calb FLC -8, T cruzi repl 0, CSC inhib -6, A1 inh 0 and Beta cell apopt -6.
`CC(=O)OC(C)(C)/C=C/C(=O)C(C)(O)C1[C@H](O)C[C@@]2(C)C3CC=C4C(CC[C@@H](O)C4(C)C)[C@]3(CO)C(=O)C[C@]12C` (some centres not stated) gave Calb FLC 3, T cruzi repl 56*, CSC inhib 41 and A1 inh 11*.
For COC(=O)C1=C(c2ccc(OC(F)(F)F)cc2)C[C@@H]2CC[C@H]1N2C(=O)NCCOc1ccc(OC)cc1 the results were TAG inh 19, CSC inhib 3, A1 inh -1 and Beta cell apopt -5.
Screening CN1CCN(C(=O)COc2ccc(N(C)S(=O)(=O)c3ccc(F)cc3)cc2)CC1 returned TAG inh -9, Calb FLC 10, T cruzi repl 79*, CSC inhib 2, A1 inh 0 and Beta cell apopt 0.
Screening C[CH2][Hg][S]c1ccccc1C(=O)O returned TAG inh 99, CSC inhib 104*, A1 inh 3 and Beta cell apopt 114*.
CC1CN=C(NCCc2ccccc2)S1 (configuration not stated) was read as TAG inh 10, Calb FLC -3, T cruzi repl 20, CSC inhib 4, A1 inh 1 and Beta cell apopt -2.
Screening CCCNS(=O)(=O)c1ccc(OCC(=O)N2CCN(C)CC2)cc1 returned Calb FLC -14, T cruzi repl 34, CSC inhib -6, A1 inh 0 and Beta cell apopt -7.
`CC12CCC3C(CC=C4CC(O)CCC43C)C1C/C(=C\c1ccccc1F)C2=O` (configuration not stated) gave Calb FLC -6, T cruzi repl 3, CSC inhib 99*, A1 inh 0 and Beta cell apopt -2.
`COC1=C(C)C(=O)C2=C(C1=O)C(CO)N1C(C#N)C3CC4C(C1C2N1CCOC41)N3C` (configuration not stated) gave TAG inh 83*.
`CCn1c(P(C)(=O)O)nc2ccccc21` gave Calb FLC 1, T cruzi repl -4, CSC inhib -1, A1 inh 0 and Beta cell apopt -6.

Source: PubChem BioAssay
